# Legend:
# Homo sapiens [1] = organism: Homo sapiens; assay: Inhibition of human dopamine receptor 4.2 at 10 uM
# [2] = biological target: Neprilysin (Rattus norvegicus) (UniProt P07861); assay: Inhibition of rat neutral endopeptidase at 10 uM
# Rattus norvegicus [3] = organism: Rattus norvegicus; assay: Inhibition of rat GABA B receptor at 10 uM
# [4] = biological target: Collagenase 3 (Homo sapiens) (UniProt P45452); assay: Inhibition of human MMP-13 at 10 uM
# Homo sapiens [5] = organism: Homo sapiens; assay: Inhibition of human nicotinic acetylcholine receptor at 10 uM
# [6] = biological target: Disintegrin and metalloproteinase domain-containing protein 17 (Homo sapiens) (UniProt P78536); assay: Inhibition of human TACE at 10 uM
# [7] = biological target: D(4) dopamine receptor (Homo sapiens) (UniProt P21917); assay: Inhibition of human dopamine receptor 4.4 at 10 uM
# [8] = biological target: Matrix metalloproteinase-9 (Homo sapiens) (UniProt P14780); assay: Inhibition of human MMP-9 at 10 uM
# [9] = biological target: Sterol O-acyltransferase 2 (Rattus norvegicus) (UniProt Q7TQM4); assay: Inhibition of rat hapatic, acyl coA cholesterol acetyltransferase at 10 uM
# Rattus norvegicus [10] = organism: Rattus norvegicus; assay: Inhibition of rat GABA-A receptor, agonist site at 10 uM; format: functional
# Rattus norvegicus [11] = organism: Rattus norvegicus; assay: Inhibition of rat GABA-A receptor, chloride channel at 10 uM
# Caspase-2 (Homo sapiens) = Caspase-2 (Homo sapiens) (UniProt P42575); assay: Inhibition of human caspase-2 at 10 uM
# Rattus norvegicus [12] = organism: Rattus norvegicus; assay: Inhibition of rat sodium channel site 2 at 10 uM
# Homo sapiens [13] = organism: Homo sapiens; assay: Inhibition of human tryptase at 10 uM
# Rattus norvegicus [14] = organism: Rattus norvegicus; assay: Inhibition of rat potassium channel-A at 10 uM
# Caspase-8 (Homo sapiens) = Caspase-8 (Homo sapiens) (UniProt Q14790); assay: Inhibition of human caspase-8 at 10 uM
# Hepatitis C virus = assay: Antiviral activity against HCV 2a clone JFH1 infected in Huh7 cells assessed as inhibition of viral replication after 72 hrs by RT-PCR; format: functional, organism-based, Hepacivirus hominis; details: genotype 2a clone JFH1, Huh-7, 72 h
# In short: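 Genotype 2a replicon (Huh-7 cells carrying an unadapted JFH-1 NS3-NS5B subgenomic replicon) was kept with 0.25 mg/ml G418 and plated at 10,000 cells/well without G418. Next day, serial dilutions in DMEM/10% FBS/0.5% DMSO were added for 72 h. Replicon RNA was measured by TaqMan RT-PCR and normalized to total RNA. Mean ± SD, ≥3 experiments.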
# Rattus norvegicus [15] = organism: Rattus norvegicus; assay: Inhibition of rat mAChR at 10 uM
# [16] = Cmax in monkey at 5 mg/kg, po; format: ADME, organism-based, Macaca mulatta; design: dose 5 mg/kg, route oral; details: rhesus monkey, in vivo
# In short: (§1)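 Single oral dose of 5 mg/kg in 0.5% Methocel with 0.3% Tween 80 (10 ml/kg) to fasted male animals: Sprague-Dawley rats (275-300 g, overnight fast with 10% dextrose water), rhesus monkeys, beagle dogs. Rat blood from cannulated carotid at 0-8 h, pooled from 3 rats per time point; monkey/dog n=3. Plasma solid-phase extracted, LC-MS/MS at m/z 869.3; noncompartmental analysis.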
# [17] = biological target: Prothrombin (Homo sapiens) (UniProt P00734); assay: Inhibition of human thrombin at 10 uM
# [18] = biological target: Cathepsin D (Homo sapiens) (UniProt P07339); assay: Inhibition of human cathepsin D; details: concentration not given here
# [19] = Tmax in monkey at 5 mg/kg, po; format: ADME, organism-based, Macaca mulatta; design: dose 5 mg/kg, route oral; details: rhesus monkey, in vivo
# In short: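 Fasted male rhesus monkeys (3.0-4.8 kg) given a single oral dose in 0.5% Methocel/0.3% Tween 80. Plasma taken by solid-phase extraction and measured by LC-MS/MS at m/z 869.3 (LOQ 10 nM). Noncompartmental analysis. Mean ± SE for three males.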
# [20] = AUC (0 to infinity) in monkey at 5 mg/kg, po; format: ADME, organism-based, Macaca mulatta; design: time infinity, dose 5 mg/kg, route oral; details: rhesus monkey, plasma; in short: as §1
# [21] = biological target: Sodium-dependent noradrenaline transporter (Homo sapiens) (UniProt P23975); assay: Inhibition of human norepinephrine transporter at 10 uM
# [22] = biological target: Plasminogen (Homo sapiens) (UniProt P00747); assay: Inhibition of human plasmin at 10 uM
# [23] = biological target: Nitric oxide synthase, inducible (Mus musculus) (UniProt P29477); assay: Inhibition of mouse iNOS at 10 uM
# [24] = biological target: Beta-secretase 1 (Homo sapiens) (UniProt P56817); assay: Inhibition of human recombinant BACE-1 at 10 uM
# [25] = biological target: 5-hydroxytryptamine receptor 2A (Rattus norvegicus) (UniProt P14842); assay: Inhibition of rat 5-HT2A receptor at 10 uM
# [26] = biological target: Cathepsin G (Homo sapiens) (UniProt P08311); assay: Inhibition of human cathepsin G at 10 uM
# Caspase-5 (Homo sapiens) = Caspase-5 (Homo sapiens) (UniProt P51878); assay: Inhibition of human caspase-5 at 10 uM
# [27] = biological target: D(2) dopamine receptor (Homo sapiens) (UniProt P14416); assay: Inhibition of human dopamine receptor 2L at 10 uM
# [28] = Cmax in Sprague-Dawley rat at 5 mg/kg, po; format: ADME, organism-based, Sparague-Dawley; design: dose 5 mg/kg, route oral; details: in vivo; in short: as §1
# Trypsin (Homo sapiens) = Trypsin (Homo sapiens) (UniProt P07477+P07478+P35030); assay: Inhibition of human trypsin at 10 uM; format: protein assay
# [29] = biological target: Interstitial collagenase (Homo sapiens) (UniProt P03956); assay: Inhibition of human MMP-1 at 10 uM
# [30] = biological target: Nitric oxide synthase 3 (Rattus norvegicus) (UniProt Q62600); assay: Inhibition of rat cNOS at 10 uM
# [31] = biological target: Neutrophil collagenase (Homo sapiens) (UniProt P22894); assay: Inhibition of human MMP-8 at 10 uM
# [32] = biological target: Neprilysin (Homo sapiens) (UniProt P08473); assay: Inhibition of human neutral endopeptidase from HUV-EC-C cells at 10 uM by fluorimetry
# Mesocricetus auratus = organism: Mesocricetus auratus; assay: Inhibition of syrian hamster potassium channel-ATP at 10 uM
# [33] = biological target: 5-hydroxytryptamine receptor 4 (Cavia porcellus) (UniProt O70528); assay: Inhibition of guinea pig 5-HT4 receptor at 10 uM
# Caspase-1 (Homo sapiens) = Caspase-1 (Homo sapiens) (UniProt P29466); assay: Inhibition of human caspase-1 at 10 uM
# [34] = biological target: Thromboxane A2 receptor (Homo sapiens) (UniProt P21731); assay: Inhibition of human Thromboxane A2 receptor at 10 uM
# [35] = biological target: Neutrophil elastase (Homo sapiens) (UniProt P08246); assay: Inhibition of human elastase, leukocyte at 10 uM
# [36] = biological target: Serine/threonine protein phosphatase PP2B-alpha catalytic subunit (Homo sapiens) (UniProt P16298); assay: Inhibition of human PP2B at 10 uM
# [37] = Tmax in rat at 5 mg/kg, po; format: ADME, organism-based; design: dose 5 mg/kg, route oral; details: in vivo
# In short: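 Male Sprague-Dawley rats (275-300 g), fasted overnight with 10% dextrose water. Single oral dose in 0.5% Methocel/0.3% Tween 80 at 10 ml/kg. Carotid-cannula blood taken 0-8 h, with plasma from 3 rats pooled per time point. Solid-phase extraction, then LC-MS/MS at m/z 869.3 (LOQ 10 nM). Noncompartmental analysis.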
# Chain of Neprilysin (Homo sapiens) (P08473 whole entry): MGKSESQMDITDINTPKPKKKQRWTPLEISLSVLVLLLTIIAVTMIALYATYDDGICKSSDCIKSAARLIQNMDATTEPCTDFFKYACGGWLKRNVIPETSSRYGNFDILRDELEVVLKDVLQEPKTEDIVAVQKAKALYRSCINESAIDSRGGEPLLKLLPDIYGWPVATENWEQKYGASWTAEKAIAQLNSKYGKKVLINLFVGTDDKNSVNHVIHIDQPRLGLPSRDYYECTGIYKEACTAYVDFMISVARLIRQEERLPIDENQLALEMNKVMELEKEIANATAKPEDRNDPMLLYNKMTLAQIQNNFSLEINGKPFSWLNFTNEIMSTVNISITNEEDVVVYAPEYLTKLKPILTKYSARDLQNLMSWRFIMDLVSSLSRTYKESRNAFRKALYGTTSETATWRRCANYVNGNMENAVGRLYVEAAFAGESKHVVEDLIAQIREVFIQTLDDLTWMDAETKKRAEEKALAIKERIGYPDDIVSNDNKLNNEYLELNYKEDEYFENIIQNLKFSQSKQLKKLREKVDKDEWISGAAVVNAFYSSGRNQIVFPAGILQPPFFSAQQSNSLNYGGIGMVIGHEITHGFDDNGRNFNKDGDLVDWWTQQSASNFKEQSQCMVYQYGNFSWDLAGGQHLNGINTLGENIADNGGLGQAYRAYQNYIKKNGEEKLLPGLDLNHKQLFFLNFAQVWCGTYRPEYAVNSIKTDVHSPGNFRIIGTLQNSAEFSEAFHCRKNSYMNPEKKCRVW
# Chain of Interstitial collagenase (Homo sapiens) (P03956 whole entry): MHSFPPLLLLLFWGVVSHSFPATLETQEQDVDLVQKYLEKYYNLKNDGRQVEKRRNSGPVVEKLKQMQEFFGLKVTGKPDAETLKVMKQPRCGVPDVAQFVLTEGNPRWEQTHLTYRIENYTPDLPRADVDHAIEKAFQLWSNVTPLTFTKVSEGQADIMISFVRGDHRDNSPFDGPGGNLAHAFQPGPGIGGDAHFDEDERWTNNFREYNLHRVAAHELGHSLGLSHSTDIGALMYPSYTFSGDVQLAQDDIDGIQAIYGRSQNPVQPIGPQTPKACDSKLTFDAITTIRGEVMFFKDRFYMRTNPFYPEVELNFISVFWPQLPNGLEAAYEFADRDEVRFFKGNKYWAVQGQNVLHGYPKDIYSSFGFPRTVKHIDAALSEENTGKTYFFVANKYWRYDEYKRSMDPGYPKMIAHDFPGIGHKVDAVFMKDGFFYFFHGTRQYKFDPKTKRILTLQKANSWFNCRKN
# Chain of 5-hydroxytryptamine receptor 4 (Cavia porcellus) (O70528 whole entry): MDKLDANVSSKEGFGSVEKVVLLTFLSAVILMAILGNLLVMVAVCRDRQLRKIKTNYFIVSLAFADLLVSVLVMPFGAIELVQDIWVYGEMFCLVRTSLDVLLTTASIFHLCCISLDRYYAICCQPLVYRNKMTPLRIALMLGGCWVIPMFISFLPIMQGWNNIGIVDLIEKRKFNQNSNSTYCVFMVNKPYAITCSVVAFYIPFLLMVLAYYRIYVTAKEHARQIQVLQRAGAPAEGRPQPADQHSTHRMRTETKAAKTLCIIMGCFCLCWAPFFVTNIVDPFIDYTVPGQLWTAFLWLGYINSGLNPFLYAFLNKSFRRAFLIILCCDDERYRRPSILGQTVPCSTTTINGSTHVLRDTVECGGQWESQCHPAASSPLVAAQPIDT
# Chain of Neutrophil elastase (Homo sapiens) (P08246 whole entry): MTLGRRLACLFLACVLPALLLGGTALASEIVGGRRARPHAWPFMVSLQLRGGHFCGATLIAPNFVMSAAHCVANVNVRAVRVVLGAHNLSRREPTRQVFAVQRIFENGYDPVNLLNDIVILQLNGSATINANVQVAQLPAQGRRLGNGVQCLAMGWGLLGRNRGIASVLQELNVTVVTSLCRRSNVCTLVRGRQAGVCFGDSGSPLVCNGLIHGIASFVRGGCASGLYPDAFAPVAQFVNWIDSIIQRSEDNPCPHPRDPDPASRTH
# Chain of Disintegrin and metalloproteinase domain-containing protein 17 (Homo sapiens) (P78536 whole entry, the tested form may be a part): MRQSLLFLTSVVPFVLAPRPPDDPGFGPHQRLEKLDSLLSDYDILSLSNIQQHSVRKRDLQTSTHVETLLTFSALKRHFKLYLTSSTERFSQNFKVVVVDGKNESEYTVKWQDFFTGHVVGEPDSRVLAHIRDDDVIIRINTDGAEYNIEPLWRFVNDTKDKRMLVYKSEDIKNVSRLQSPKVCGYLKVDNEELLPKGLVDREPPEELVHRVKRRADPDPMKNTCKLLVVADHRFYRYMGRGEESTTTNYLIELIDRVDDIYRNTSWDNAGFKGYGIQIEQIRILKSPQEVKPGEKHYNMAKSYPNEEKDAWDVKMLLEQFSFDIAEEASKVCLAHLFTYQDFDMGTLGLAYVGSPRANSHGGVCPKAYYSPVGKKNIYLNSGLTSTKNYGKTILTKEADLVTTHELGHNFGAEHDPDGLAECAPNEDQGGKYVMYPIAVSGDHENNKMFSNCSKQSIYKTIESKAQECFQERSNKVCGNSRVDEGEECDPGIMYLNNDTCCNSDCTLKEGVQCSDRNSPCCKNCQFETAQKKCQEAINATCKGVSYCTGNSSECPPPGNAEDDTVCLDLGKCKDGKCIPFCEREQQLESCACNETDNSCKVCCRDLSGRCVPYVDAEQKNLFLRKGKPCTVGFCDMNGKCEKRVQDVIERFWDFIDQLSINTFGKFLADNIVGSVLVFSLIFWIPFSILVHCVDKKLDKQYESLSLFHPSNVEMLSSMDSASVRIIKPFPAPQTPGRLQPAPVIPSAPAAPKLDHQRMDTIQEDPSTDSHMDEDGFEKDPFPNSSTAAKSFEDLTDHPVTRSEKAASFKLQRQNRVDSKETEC
# Chain of D(2) dopamine receptor (Homo sapiens) (P14416 whole entry): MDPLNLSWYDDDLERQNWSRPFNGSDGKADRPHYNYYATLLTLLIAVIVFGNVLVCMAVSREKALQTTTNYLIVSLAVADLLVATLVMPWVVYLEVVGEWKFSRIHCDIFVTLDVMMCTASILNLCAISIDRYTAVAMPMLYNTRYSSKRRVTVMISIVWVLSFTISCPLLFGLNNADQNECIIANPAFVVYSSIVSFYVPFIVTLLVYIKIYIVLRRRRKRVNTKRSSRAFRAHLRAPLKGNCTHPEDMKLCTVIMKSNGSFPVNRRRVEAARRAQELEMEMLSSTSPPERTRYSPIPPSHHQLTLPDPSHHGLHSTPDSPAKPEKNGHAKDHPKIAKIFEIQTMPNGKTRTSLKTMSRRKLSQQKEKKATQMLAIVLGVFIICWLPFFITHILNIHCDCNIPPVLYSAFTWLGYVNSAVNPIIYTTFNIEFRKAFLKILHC
# Chain of Sterol O-acyltransferase 2 (Rattus norvegicus) (Q7TQM4 whole entry): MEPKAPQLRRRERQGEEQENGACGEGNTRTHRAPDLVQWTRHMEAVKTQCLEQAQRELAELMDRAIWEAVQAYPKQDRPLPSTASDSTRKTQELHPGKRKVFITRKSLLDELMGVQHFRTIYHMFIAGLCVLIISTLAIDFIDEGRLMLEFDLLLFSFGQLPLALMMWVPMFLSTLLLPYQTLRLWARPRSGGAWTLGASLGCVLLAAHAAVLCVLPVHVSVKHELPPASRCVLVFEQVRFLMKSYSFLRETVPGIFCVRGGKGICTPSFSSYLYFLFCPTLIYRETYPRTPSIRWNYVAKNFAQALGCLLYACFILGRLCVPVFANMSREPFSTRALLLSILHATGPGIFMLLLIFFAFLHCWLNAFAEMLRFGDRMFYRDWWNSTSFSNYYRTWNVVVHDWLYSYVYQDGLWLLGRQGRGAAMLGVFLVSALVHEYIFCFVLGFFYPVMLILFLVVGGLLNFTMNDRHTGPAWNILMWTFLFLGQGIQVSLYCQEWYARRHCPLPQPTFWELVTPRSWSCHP
# Chain of Sodium-dependent noradrenaline transporter (Homo sapiens) (P23975 whole entry): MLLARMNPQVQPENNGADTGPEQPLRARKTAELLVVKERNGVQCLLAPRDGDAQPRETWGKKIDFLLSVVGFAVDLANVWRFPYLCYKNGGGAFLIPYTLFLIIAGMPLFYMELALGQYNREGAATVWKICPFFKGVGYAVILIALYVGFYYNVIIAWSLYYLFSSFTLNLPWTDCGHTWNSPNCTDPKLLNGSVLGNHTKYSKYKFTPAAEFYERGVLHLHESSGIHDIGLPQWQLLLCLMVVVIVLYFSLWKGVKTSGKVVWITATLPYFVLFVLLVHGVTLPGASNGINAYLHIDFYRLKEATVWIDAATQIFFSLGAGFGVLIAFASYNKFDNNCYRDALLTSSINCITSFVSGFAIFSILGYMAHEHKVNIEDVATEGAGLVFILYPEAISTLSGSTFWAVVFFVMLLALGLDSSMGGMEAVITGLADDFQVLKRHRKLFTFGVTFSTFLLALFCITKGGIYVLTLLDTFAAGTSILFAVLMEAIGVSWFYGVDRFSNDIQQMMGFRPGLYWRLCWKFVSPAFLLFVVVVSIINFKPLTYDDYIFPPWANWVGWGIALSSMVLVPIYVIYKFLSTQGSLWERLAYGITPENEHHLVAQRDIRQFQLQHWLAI
# Chain of Cathepsin D (Homo sapiens) (P07339 65-162 limits assumed): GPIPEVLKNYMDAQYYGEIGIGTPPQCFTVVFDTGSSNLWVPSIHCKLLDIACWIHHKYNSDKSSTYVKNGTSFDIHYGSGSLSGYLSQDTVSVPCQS
# Chain of Cathepsin D (Homo sapiens) (P07339 169-412 limits assumed): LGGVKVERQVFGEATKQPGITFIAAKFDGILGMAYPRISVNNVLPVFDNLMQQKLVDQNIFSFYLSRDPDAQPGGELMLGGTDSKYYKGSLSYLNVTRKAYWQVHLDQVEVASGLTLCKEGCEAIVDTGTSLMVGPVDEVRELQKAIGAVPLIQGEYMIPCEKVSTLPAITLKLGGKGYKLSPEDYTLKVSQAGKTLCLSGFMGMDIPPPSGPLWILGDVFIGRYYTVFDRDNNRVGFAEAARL
# Chain of Caspase-8 (Homo sapiens) (Q14790 217-374 limits assumed): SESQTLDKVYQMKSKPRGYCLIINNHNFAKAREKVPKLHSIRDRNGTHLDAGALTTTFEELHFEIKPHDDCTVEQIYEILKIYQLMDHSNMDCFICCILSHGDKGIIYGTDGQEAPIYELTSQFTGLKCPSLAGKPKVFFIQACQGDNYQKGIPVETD
# Chain of Caspase-8 (Homo sapiens) (Q14790 385-479 limits assumed): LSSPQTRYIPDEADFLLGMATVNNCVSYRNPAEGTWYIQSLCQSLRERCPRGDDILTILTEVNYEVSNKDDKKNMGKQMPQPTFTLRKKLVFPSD
compound,measurement,setting,value
C=C[C@@H]1C[C@]1(NC(=O)[C@@H]1C[C@@H](Oc2cc(-c3csc(NC(=O)C(C)C)n3)nc3c(Br)c(OC)ccc23)CN1C(=O)[C@@H](NC(=O)OC1CCCC1)C(C)(C)C)C(=O)O,inhibition,Homo sapiens [1],58%
same,inhibition,[2],11%
same,inhibition,Rattus norvegicus [3],9%
same,inhibition,[4],5%
same,inhibition,Homo sapiens [5],22%
same,inhibition,[6],77%
same,inhibition,[7],39%
same,inhibition,[8],13%
same,inhibition,[9],78%
same,inhibition,Rattus norvegicus [10],16%
same,inhibition,Rattus norvegicus [11],28%
same,inhibition,Caspase-2 (Homo sapiens),5%
same,inhibition,Rattus norvegicus [12],12%
same,inhibition,Homo sapiens [13],5%
same,inhibition,Rattus norvegicus [14],10%
same,inhibition,Caspase-8 (Homo sapiens),5%
same,EC50,Hepatitis C virus,50 nM
same,inhibition,Rattus norvegicus [15],5%
same,Cmax,[16],2000 nM
same,inhibition,[17],9%
same,inhibition,[18],43%
same,Tmax,[19],2 h
same,AUC(0-inf),[20],8.3 µM·h
same,inhibition,[21],20%
same,inhibition,[22],18%
same,inhibition,[23],0%
same,inhibition,[24],74%
same,inhibition,[25],7%
same,inhibition,[26],18%
same,inhibition,Caspase-5 (Homo sapiens),24%
same,inhibition,[27],1%
same,Cmax,[28],410 nM
same,inhibition,Trypsin (Homo sapiens),2%
same,inhibition,[29],19%
same,inhibition,[30],7%
same,inhibition,[31],6%
same,inhibition,[32],14%
same,inhibition,Mesocricetus auratus,12%
same,inhibition,[33],18%
same,inhibition,Caspase-1 (Homo sapiens),13%
same,inhibition,[34],47%
same,inhibition,[35],3%
same,inhibition,[36],50%
same,Tmax,[37],1.5 h

# — ChEMBL document CHEMBL1671761, “Preclinical characterization of BI 201335, a C-terminal carboxylic acid inhibitor of the hepatitis C virus NS3-NS4A protease” (Antimicrob Agents Chemother, 2010)
